Assay [1] deals with Saccharomyces cerevisiae. The assay can be described thus: Growth inhibition of Saccharomyces cerevisiae 1138 mutant by yeast bioassay. The class given is functional.
The next assay deals with M109. The assay can be described thus: Cytotoxicity against mouse M109 cells. The format is functional, cell-based. In outline: (§1)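 Cell-culture cytotoxicity in a 25-line panel by standard methods. Activity given as IC50 in µM.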
The test system of a further assay is MLF. The assay can be described thus: Cytotoxicity against MLF cells. The class given is cell-based. To be noted: Mus musculus. In outline:
as §1

Assay [2] in a line: Cytotoxicity against human OVACR3 cells. The format is functional, cell-based. In outline:
as §1

In another assay the test system is A-431. The assay can be described thus: Cytotoxicity against human A431 cells. The class given is functional, cell-based. In outline: as §1
Assay [3] relates to A2780. The experiment in a line: Cell cycle arrest in human A2780 cells overexpressing wild type p53 by accumulation at G1 phase at 5 X respective cytotoxic IC50 after 24 hrs by FACS. The format is functional, cell-based. In outline:
(§2)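 Flow cytometry (FACS) of A2780/p53wt cells after 24 h exposure at increasing multiples of each compound's own IC50, scored for G1 arrest and apoptosis; A2780/mutp53 cells run alongside.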
Background: Flow cytometry measures light scatter and fluorescence of single cells or particles in a stream.

Assay [4] concerns A2780. The experiment in a line: Induction of apoptosis in human A2780 cells overexpressing wild type p53 at >5 X respective cytotoxic IC50 after 24 hrs. The format is functional, cell-based. An outline of the steps:
as §2

Assay [5] has as its system Saccharomyces cerevisiae. The experiment in a line: Growth inhibition of Saccharomyces cerevisiae 1140 mutant by yeast bioassay. The format is functional.
Assay [6] relates to Saccharomyces cerevisiae. The experiment in a line: Growth inhibition of Saccharomyces cerevisiae 1353 mutant by yeast bioassay. The format is functional.

Active and inactive are the calls of the source. The calls are words filed in the database; no cut-off is given here.

For `O=C(O)c1c2nc3ccccc3c-2[nH]c2ccccc12`, the IC12 in the assay on Saccharomyces cerevisiae [1] is > 400 µg/mL.

Consider `CC(=O)n1c2ccccc2c2nc3ccccc3cc21`, for which the IC12 in the assay on Saccharomyces cerevisiae [1] worked out at 80 µg/mL.

Turning to `OCc1c2ccccc2nc2c1[nH]c1ccccc12`, the IC12 in the assay on Saccharomyces cerevisiae [1] came out at 125 µg/mL.

For the compound `O=C(OCCO)c1c2ccccc2nc2c1[nH]c1ccccc12`, the IC12 with Saccharomyces cerevisiae [1] was > 400 µg/mL.

As to `O=C(OCCOC(=O)c1c2ccccc2nc2c1[nH]c1ccccc12)c1c2ccccc2nc2c1[nH]c1ccccc12`, the IC12 in the assay on Saccharomyces cerevisiae [1] is > 400 µg/mL.

The IC50 is the midpoint of a concentration-inhibition curve. Turning to `CC(=O)n1c2ccccc2c2c1cc1ccccc1[n+]2C.[Cl-]`, the IC50 in the assay on M109 was < 1000 nM; with MLF it was 4900 nM; in assay [2], 500 nM; in the assay with A-431 it was 340 nM. Further, the IC12 in the assay with Saccharomyces cerevisiae [1] was found to be 5 µg/mL. Further, in the assay on A2780 [3], the outcome was Active. Further, the Activity result in the assay on A2780 [4] was “Dose-dependent effect”.

Consider `CCn1c2ccccc2c2c1cc1ccccc1[n+]2C.O=S(=O)([O-])C(F)(F)F`, for which the IC12 with Saccharomyces cerevisiae [1] turned out to be 80 µg/mL.

Turning to `C=CCn1c2ccccc2c2c1cc1ccccc1[n+]2C.O=S(=O)([O-])C(F)(F)F`, the IC12 with Saccharomyces cerevisiae [1] was found to be 200 µg/mL.

Turning to `Cc1c2nc3ccccc3c-2[nH]c2ccccc12`, in the assay with M109, the IC50 is < 10000 nM. For the same compound, the IC12 in the assay on Saccharomyces cerevisiae [1] came to 50 µg/mL.

Consider `CCCC[n+]1c2ccccc2cc2[nH]c3ccccc3c21.[Br-]`, for which the IC12 in the assay on Saccharomyces cerevisiae [1] is > 400 µg/mL.

For `c1ccc2nc3c(cc2c1)[nH]c1ccccc13` [QUINDOLINE], the IC12 with Saccharomyces cerevisiae [1] turned out to be 150 µg/mL.

Take `C[n+]1c2ccccc2cc2[nH]c3ccccc3c21` [listing 1 of 2 here]: the result in the assay on A2780 [3] was Active. For the same compound, the Activity entry in the assay with A2780 [4] was “Dose-dependent effect”.

In the assay on Saccharomyces cerevisiae [1], `C[n+]1c2ccccc2cc2[nH]c3ccccc3c21.[I-]` [CRYPTOLEPTINE IODIDE] returned an IC12 of 1.5 µg/mL.

In the case of `CC(CO)(CO)NCc1c2ccccc2nc2c1[nH]c1ccccc12`, the IC12 with Saccharomyces cerevisiae [1] was > 400 µg/mL.

For `O=c1c2c3ccccc3nc3c4ccccc4n(c(=O)c4c5ccccc5nc5c6ccccc6n1c54)c32`, in the assay with Saccharomyces cerevisiae [1], the IC12 is > 400 µg/mL.

Turning to `Clc1c2ccccc2nc2c1oc1ccccc12`, the IC12 in the assay on Saccharomyces cerevisiae [1] was > 400 µg/mL.

The compound `COC(=O)c1c2cc(Br)ccc2nc2c1[nH]c1ccccc12` had an IC12 in the assay with Saccharomyces cerevisiae [1] of 100 µg/mL.

Take `CC[n+]1c2ccccc2cc2[nH]c3ccccc3c21.[I-]`: the IC50 in the assay on M109 was < 50000 nM. Moreover, the IC12 with Saccharomyces cerevisiae [1] was found to be 40 µg/mL.

Take `C[n+]1c2ccccc2cc2oc3ccccc3c21.[I-]`: the IC12 with Saccharomyces cerevisiae [1] was determined as 400 µg/mL.

In the case of `C[n+]1c2ccccc2cc2[nH]c3ccccc3c21` [listing 2 of 2 here], the IC50 was < 1000 nM in the assay with M109, 4900 nM in the assay on MLF, 500 nM in assay [2] and 340 nM in the assay with A-431.

For `c1ccc2nc3c(cc2c1)oc1ccccc13`, in the assay with Saccharomyces cerevisiae [1], the IC12 is > 400 µg/mL.

`CCCn1c2ccccc2c2c1cc1ccccc1[n+]2C.O=S(=O)([O-])C(F)(F)F`: the IC12 in the assay with Saccharomyces cerevisiae [1] amounted to 125 µg/mL.

Turning to `C[n+]1c2ccccc2cc2[n-]c3ccccc3c21.Cl` [CRYPTOLEPINE HYDROCHLORIDE], in the assay with M109, the IC50 is < 1 µg/mL. The IC12 with Saccharomyces cerevisiae [5], with Saccharomyces cerevisiae [6] and in the assay with Saccharomyces cerevisiae [1] was 0.6 µg/mL each time.

Consider `c1ccc(Cn2c3ccccc3c3nc4ccccc4cc32)cc1`, for which the IC12 with Saccharomyces cerevisiae [1] was > 400 µg/mL.

On to `Ic1c2ccccc2nc2c1oc1ccccc12`, for which the IC12 in the assay on Saccharomyces cerevisiae [1] is > 400 µg/mL.

Regarding `O=C1OCc2c3ccccc3nc3c4ccccc4n1c23`, the IC50 in the assay with M109 was < 10000 nM. In addition, the IC12 in the assay with Saccharomyces cerevisiae [1] was 50 µg/mL.

In the case of `CCC[n+]1c2ccccc2cc2[nH]c3ccccc3c21.[I-]`, the IC12 in the assay on Saccharomyces cerevisiae [1] came to 400 µg/mL.

In the case of `Cn1c2ccccc2c2c1cc1ccccc1[n+]2C.O=S(=O)([O-])C(F)(F)F`, the IC50 in the assay with M109 is < 10000 nM. The compound further returned an IC12 in the assay with Saccharomyces cerevisiae [1] of 5 µg/mL.

`C[n+]1c2ccccc2cc2[n-]c3ccccc3c21` [CRYPTOLEPINE] had an IC12 in the assay with Saccharomyces cerevisiae [1] of 0.5 µg/mL.

As for `COC(=O)c1c2ccccc2nc2c1[nH]c1ccccc12`, the IC50 with M109 was < 10000 nM. In addition, the IC12 in the assay with Saccharomyces cerevisiae [1] is 40 µg/mL.

In the case of `O=c1c2ccccc2[nH]c2c1oc1ccccc12`, the IC12 in the assay with Saccharomyces cerevisiae [1] was > 400 µg/mL.

Compound `NC(=O)c1c2cc(Br)ccc2nc2c1[nH]c1ccccc12` returned an IC12 in the assay on Saccharomyces cerevisiae [1] of 400 µg/mL.

`O=Cc1c2ccccc2nc2c1[nH]c1ccccc12`: the IC12 with Saccharomyces cerevisiae [1] was > 400 µg/mL.

As to `CCCCn1c2ccccc2c2c1cc1ccccc1[n+]2C.O=S(=O)([O-])C(F)(F)F`, the IC12 in the assay with Saccharomyces cerevisiae [1] was determined as 90 µg/mL.

Values taken from ChEMBL document CHEMBL1144068, “Synthesis and biological evaluation of analogues of cryptolepine, an alkaloid isolated from the Suriname rainforest” (J Nat Prod, 1999).
